Experimental findings from ChEMBL document CHEMBL1125559, “Analogues of platelet activating factor. 7. Bis-aryl amide and bis-aryl urea receptor antagonists of PAF” (J Med Chem, 1992) are described below.

The species named for series [1] is Oryctolagus cuniculus. Nature of the series: Concentration required to inhibit PAF (5*10e-8 M) induced platelet aggregation in rabbit platelet rich plasma(PRP) by 50%. In kind it is functional, organism-based. The gist of the method: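 Rabbit PRP came from blood spun at 800 rpm for 15 min at room temperature, with platelet counts of 350 000–550 000/µL. PRP was equilibrated 1–2 min at 37 °C in an aggregometer. It was preincubated 5 min with test compound (final 10^-8 to 10^-5 M; methanol stock diluted in saline) or saline, then challenged with L-C16-PAF. IC50 was taken from concentration–response curves of aggregation magnitude and averaged over separate determinations.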

For series [2], the system named is Mus musculus. Briefly: Compound was evaluated for PAF-induced lethality in mouse (intraperitoneally at a dose of 1.0 mg/kg in saline 0.5 hr before lethal intravenous PAF challenge 75-150 mg/kg); 11/14. In kind it is ADME, organism-based. Also on record: dose 1 mg/kg. Particulars: in vivo; call rule not given here. An outline of the steps: (§1)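 Female Swiss-Webster mice (20-25 g) received test compound ip in saline (10 mL/Kg); controls got saline alone. The PAF dose was chosen daily from small pilot groups. Survival was scored at 1.5 h and recorded as dead/total.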

The subject of series [3] is Mus musculus. Nature of the series: Compound was evaluated for PAF-induced lethality in mouse (intraperitoneally at a dose of 1.0 mg/kg in saline 0.5 hr before lethal intravenous PAF challenge 75-150 mg/kg). In kind it is ADME, organism-based. Also on record: dose 1 mg/kg, route intraperitoneal. Particulars: in vivo. The gist of the method:
as §1

The species named for series [4] is Oryctolagus cuniculus. Nature of the series: Concentration required to inhibit PAF (5*10e-8 M) induced platelet aggregation in rabbit platelet rich plasma(PRP) by 50% at 10 uM. It is filed as functional.
Series [5] concerns Mus musculus. Nature of the series: Compound was evaluated for PAF-induced lethality in mouse (intraperitoneally at a dose of 1.0 mg/kg in saline 0.5 hr before lethal intravenous PAF challenge 75-150 mg/kg); 9/23. Particulars: in vivo. Also on record: dose 1 mg/kg, route intravenous. It is filed as ADME, organism-based. The gist of the method:
as §1

Series [6] concerns Mus musculus. Briefly: Compound was evaluated for PAF-induced lethality in mouse (intraperitoneally at a dose of 1.0 mg/kg in saline 0.5 hr before lethal intravenous PAF challenge 75-150 mg/kg); 12/39. In kind it is ADME, organism-based. Also on record: dose 1 mg/kg. Particulars: in vivo. The gist of the method: as §1
In series [7] the test system is Mus musculus. Briefly: Compound was evaluated for PAF-induced lethality in mouse (intraperitoneally at a dose of 1.0 mg/kg in saline 0.5 h before lethal intravenous PAF challenge 75-150 mg/kg); 12/14. Particulars: in vivo. It is filed as ADME, organism-based. Also on record: dose 1 mg/kg. An outline of the steps:
as §1

Series [8] relates to Mus musculus. Briefly: Compound was evaluated number of mouse dead out of total (intraperitoneally at a dose of 1.0 mg/kg in saline 0.5 hr before lethal intravenous PAF challenge 75-150 mg/kg); 6/12. It is filed as ADME, organism-based. Also on record: dose 1 mg/kg, route intravenous. Particulars: in vivo. The gist of the method:
as §1

Series [9] is filed under the species Oryctolagus cuniculus. Nature of the series: Concentration required to inhibit PAF (5*10e-8 M) induced platelet aggregation in rabbit platelet rich plasma(PRP) by 50% at 10 uM; NI= No inhibition. In kind it is functional, organism-based.
Series [10] concerns Mus musculus. Briefly: Compound was evaluated for PAF-induced lethality in mouse (intraperitoneally at a dose of 1.0 mg/kg in saline 0.5 hr before lethal intravenous PAF challenge 75-150 mg/kg); 5/12. In kind it is ADME, organism-based. Also on record: dose 1 mg/kg, route intravenous. Particulars: in vivo. The gist of the method: as §1
Series [11] has as its system Mus musculus. Briefly: Compound was evaluated for PAF-induced lethality in mouse (intraperitoneally at a dose of 1.0 mg/kg in saline 0.5 hr before lethal intravenous PAF challenge 75-150 mg/kg); 9/24. In kind it is ADME, organism-based. Also on record: dose 1 mg/kg. Particulars: in vivo. An outline of the steps: as §1
In series [12] the test system is Mus musculus. Briefly: Compound was evaluated for PAF-induced lethality in mouse (intraperitoneally at a dose of 1.0 mg/kg in saline 0.5 hr before lethal intravenous PAF challenge 75-150 mg/kg); 8/13. Particulars: in vivo. It is filed as ADME, organism-based. Also on record: dose 1 mg/kg, route intravenous. The gist of the method: as §1

In [1], `CCCCCCCCCCCCCCCCOc1ccc(OCC(=O)Nc2cccc(C[n+]3csc(C)c3)c2)cc1` gave an IC50 of 5000 nM.

In [1], `CCCCCCCCCCCCCCCCOc1ccc(CC(=O)Nc2cccc(C[n+]3csc(C)c3)c2)cc1` displayed an IC50 of 5300 nM.

On to `CCCCCCCCCCCCCCOc1ccc(CN(C(=O)CCC)c2cccc(C[n+]3csc(C)c3)c2)cc1.[Br-]`, for which inhibition in [1] was half-maximal at 260 nM (IC50). This compound also displayed a Dead/total in series [2] of 11. In addition, the Lethality in series [3] is on record as 79%.

In series [4], `CCCCCCCCCCCCCCOc1cc(CNC(=O)c2cccc(C[n+]3csc(C)c3)c2)cc(OC)c1.[Br-]` showed an Inhibition of 43%.

`Cc1nnc2n1-c1sc(CCC(=O)N3CCOCC3)cc1C(c1ccccc1Cl)=NC2` [APAFANT] yielded an IC50 in series [1] of 340 nM.

For the compound `CCCCCCCCCCCCCCOc1ccc(C)cc1CN(C(C)=O)c1cccc(C[n+]2csc(C)c2)c1.[Br-]`, the IC50 in series [1] stood at 1500 nM. In addition, the Lethality in series [3] amounted to 39%. The Dead/total in series [5] stood at 9.

As for `CCCCCCCCCCCCCCOc1ccc(CNC(=O)c2ccc(C[n+]3csc(C)c3)cc2)cc1.[Br-]`, the IC50 in series [1] was found to be 2900 nM. In series [3], this compound returned a Lethality of 31%. This compound returned a Dead/total in [6] of 12.

The compound `CCCCCCCCCCCCCCOc1cc(CN(C(C)=O)c2cccc(C[n+]3csc(C)c3)c2)ccc1C.[Br-]` yielded an IC50 in series [1] of 6700 nM. Moreover, the Dead/total in [7] is listed as 12. In [3], the Lethality stood at 86%.

`CCCCCCCCCCCCOc1ccc(CC(=O)Nc2cccc(C[n+]3csc(C)c3)c2)cc1.[Br-]` gave a Dead/total in series [8] of 6. In series [1], this compound returned an IC50 of 2900 nM. For the same compound, the Lethality in [3] was determined as 55%.

Turning to `CCCCCCCCCCCCCCOc1ccc(CC(=O)Nc2ccccc2C[n+]2csc(C)c2)cc1.[Br-]`, the IC50 result in series [9] was “Not Active”.

For the compound `CCCCCOc1c(OC)cc(CN(C(C)=O)c2cccc(C[n+]3csc(C)c3)c2)cc1OC`, it took 2300 nM to reach half-maximal inhibition in [1] (IC50).

`CCCCCCCCCCCCCCOc1ccc(NC(=O)c2cccc(C[n+]3csc(C)c3)c2)cc1` gave an IC50 in series [1] of 2700 nM.

In series [1], `CCCCCCCCCCCCCCOc1ccc(CN(C(C)=O)c2cccc(C[n+]3csc(C)c3)c2)cc1OC` showed an IC50 of 320 nM.

As for `CCCCCCCCCCCCCCOc1ccc(N(Cc2cccc(C[n+]3csc(C)c3)c2)C(C)=O)cc1`, it took 1000 nM to reach half-maximal inhibition in series [1] (IC50).

Turning to `CCCCCCCCCCCCCCOc1ccc(CNc2cccc(C[n+]3csc(C)c3)c2)cc1.[Br-]`, in series [10], the Dead/total was determined as 5. In series [1], this compound displayed an IC50 of 7100 nM. In [3], this compound came in with a Lethality of 42%.

The compound `CCCCCCCCCCCCCCOc1c(C)cc(CNC(=O)c2cccc(C[n+]3csc(C)c3)c2)cc1C` gave an IC50 in series [1] of 3100 nM.

For `COc1cc([C@H]2CC[C@H](c3cc(OC)c(OC)c(OC)c3)O2)cc(OC)c1OC`, the IC50 in series [1] is 1600 nM.

Take `CCCCCCCCCCCCCCOc1ccc(CN(C(C)=O)c2cccc(C[n+]3csc(C)c3)c2)cc1.[Br-]`: the Dead/total in series [11] was 9. In addition, in [1], the IC50 came to 260 nM. The compound further had a Lethality in series [3] of 38%.

Regarding `CCCCCCCCCCCCCCOc1ccc(CN(C(=O)NC)c2cccc(C[n+]3csc(C)c3)c2)cc1.[Br-]`, the IC50 in series [1] amounted to 530 nM. This compound displayed a Lethality in series [3] of 62%. In addition, the Dead/total in series [12] is reported as 8.

The compound `CCCCCCCCCCCCCCOc1cccc(C(=O)Nc2cccc(C[n+]3csc(C)c3)c2)c1` showed an IC50 in series [1] of 4200 nM.

Compound `CCCCCCCCCCCCCCOc1ccc(CNC(=O)c2cccc(C[n+]3csc(C)c3)c2)cc1C(C)(C)C` gave an IC50 in series [1] of 3500 nM.

In turn, `CCCCCCCCCCCCCCOc1c(C)cc(CN(C(C)=O)c2cccc(C[n+]3csc(C)c3)c2)cc1C` registered a half-maximal inhibitory concentration (IC50) in series [1] of 710 nM.
